The source made the active and inactive calls. The calls are words filed in the database; no cut-off is given here. Non-standard residues stand in square brackets, D forms with d. Residues, ends and D or L forms follow the SMILES beside them. ξ: configuration not given here. Aoe(9ξ) = N[C@@H](CCCCCC(=O)C1CO1)C(=O)O; dPip = O=C(O)[C@H]1CCCCN1
Experiments:
Histone deacetylase HD2 [1] = molecular target: T1, Histone deacetylase HD2 (Zea mays, UniProt Q94F81); test: Concentration required for inhibition of histone deacetylase HD2 in vitro.
T1 sequence (Q94F81 whole entry): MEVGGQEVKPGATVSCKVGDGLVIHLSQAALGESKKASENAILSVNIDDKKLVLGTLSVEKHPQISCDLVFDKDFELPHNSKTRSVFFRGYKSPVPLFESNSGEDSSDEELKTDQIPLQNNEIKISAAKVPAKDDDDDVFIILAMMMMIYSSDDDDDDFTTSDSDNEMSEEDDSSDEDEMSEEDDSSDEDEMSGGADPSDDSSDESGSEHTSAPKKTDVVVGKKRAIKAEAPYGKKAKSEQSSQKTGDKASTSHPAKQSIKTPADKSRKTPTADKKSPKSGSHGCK

[2] = molecular target: T2, Histone deacetylase HD2 (Zea mays) (UniProt Q94F81); test: Ability to inhibit maize histone deacetylase enzyme in vitro using [3H]acetate-prelabeled chicken reticulocyte histones at 21.7 uM
T2 sequence (whole entry): T1 sequence (Q94F81 whole entry)
Summary of the method: (§1)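 Maize HD2, purified by anion exchange, heparin/histone affinity and size exclusion chromatography, incubated 30 min at 30 °C with [3H]acetate-prelabeled chicken reticulocyte core histones (1 mg/mL). Stopped with HCl/acetate and extracted into ethyl acetate. Released [3H]acetic acid in the upper phase was counted by liquid scintillation. Compounds started at 40 µM and active ones were diluted further. Blank solvents served as negative controls. IC50 values are from triple determinations.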

Histone deacetylase HD2 [3] = molecular target: T1, Histone deacetylase HD2; test: (§2) Inhibitory concentration against histone deacetylase HD2 enzyme.; summary of the method: as §1
[4] = molecular target: T2, Histone deacetylase HD2 (Zea mays); test: Ability to inhibit maize histone deacetylase enzyme in vitro using [3H]acetate-prelabeled chicken reticulocyte histones at 29 uM
Summary of the method: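 Maize HD2 purified by anion exchange, heparin/histone affinity and size exclusion chromatography. Enzyme incubated 30 min at 30 °C with [3H]acetate-prelabeled chicken reticulocyte core histones (1 mg/mL). Stopped with HCl/acetate, then extracted into ethyl acetate; released [3H]acetic acid in the upper phase counted by liquid scintillation. Triple determinations; blank solvent as negative control.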

[5] = molecular target: T2, Histone deacetylase HD2 (Zea mays); test: Ability to inhibit maize histone deacetylase enzyme in vitro using [3H]acetate-prelabeled chicken reticulocyte histones at 28 uM; summary of the method: as §1
[6] = molecular target: T2, Histone deacetylase HD2 (Zea mays); test: Ability to inhibit maize histone deacetylase enzyme in vitro using [3H]acetate-prelabeled chicken reticulocyte histones at 28.2 uM; summary of the method: as §1
[7] = molecular target: T2, Histone deacetylase HD2 (Zea mays); test: Ability to inhibit maize histone deacetylase enzyme in vitro using [3H]acetate-prelabeled chicken reticulocyte histones at 24.8 uM; summary of the method: as §1
[8] = molecular target: T2, Histone deacetylase HD2 (Zea mays); test: Ability to inhibit maize histone deacetylase enzyme in vitro using [3H]acetate-prelabeled chicken reticulocyte histones at 27 uM; summary of the method: as §1
[9] = molecular target: T2, Histone deacetylase HD2 (Zea mays); test: Ability to inhibit maize histone deacetylase enzyme in vitro using [3H]acetate-prelabeled chicken reticulocyte histones at 21.3 uM; summary of the method: as §1
[10] = molecular target: T2, Histone deacetylase HD2 (Zea mays); test: Ability to inhibit maize histone deacetylase enzyme in vitro using [3H]acetate-prelabeled chicken reticulocyte histones at 30 uM; No inhibition; summary of the method: as §1
[11] = molecular target: T2, Histone deacetylase HD2 (Zea mays); test: as §2; summary of the method: as §1
[12] = molecular target: T2, Histone deacetylase HD2 (Zea mays); test: Ability to inhibit maize histone deacetylase enzyme in vitro using [3H]acetate-prelabeled chicken reticulocyte histones at 23.9 uM; summary of the method: as §1
[13] = molecular target: T2, Histone deacetylase HD2 (Zea mays); test: Ability to inhibit maize histone deacetylase enzyme in vitro using [3H]acetate-prelabeled chicken reticulocyte histones at 30 uM; NI = No inhibition; summary of the method: as §1
[14] = molecular target: T2, Histone deacetylase HD2 (Zea mays); test: Ability to inhibit maize histone deacetylase enzyme in vitro using [3H]acetate-prelabeled chicken reticulocyte histones at 22.6 uM; summary of the method: as §1
[15] = molecular target: T2, Histone deacetylase HD2 (Zea mays); test: Ability to inhibit maize histone deacetylase enzyme in vitro using [3H]acetate-prelabeled chicken reticulocyte histones at 29.8 uM; summary of the method: as §1
[16] = molecular target: T2, Histone deacetylase HD2 (Zea mays); test: Ability to inhibit maize histone deacetylase enzyme in vitro using [3H]acetate-prelabeled chicken reticulocyte histones at 24 uM
Summary of the method: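 Maize HD2 purified by anion exchange, heparin/histone affinity and size exclusion chromatography. Enzyme incubated 30 min at 30 °C with [3H]acetate-prelabeled chicken reticulocyte core histones (1 mg/mL stock). Reaction stopped with HCl/acetate plus ethyl acetate, then centrifuged. Released [3H]acetic acid in the upper phase counted by liquid scintillation. Blank solvent served as negative control. Triple determinations.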

[17] = molecular target: T2, Histone deacetylase HD2 (Zea mays); test: Ability to inhibit maize histone deacetylase enzyme in vitro using [3H]acetate-prelabeled chicken reticulocyte histones at 23.3 uM; summary of the method: as §1
[18] = molecular target: T2, Histone deacetylase HD2 (Zea mays); test: Ability to inhibit maize histone deacetylase enzyme in vitro using [3H]acetate-prelabeled chicken reticulocyte histones at 26 uM; summary of the method: as §1
[19] = molecular target: T2, Histone deacetylase HD2 (Zea mays); test: Ability to inhibit maize histone deacetylase enzyme in vitro using [3H]acetate-prelabeled chicken reticulocyte histones at 20.8 uM; summary of the method: as §1
[20] = molecular target: T2, Histone deacetylase HD2 (Zea mays); details: 25 uM
[21] = molecular target: T2, Histone deacetylase HD2 (Zea mays); test: Ability to inhibit maize histone deacetylase enzyme in vitro using [3H]acetate-prelabeled chicken reticulocyte histones at 25.7 uM; summary of the method: as §1
[22] = molecular target: T2, Histone deacetylase HD2 (Zea mays); details: 24.6 uM
[23] = molecular target: T2, Histone deacetylase HD2 (Zea mays); test: Ability to inhibit maize histone deacetylase enzyme in vitro using [3H]acetate-prelabeled chicken reticulocyte histones at 25.8 uM; summary of the method: as §1
[24] = molecular target: T2, Histone deacetylase HD2 (Zea mays); details: 22.4 uM

SMILES | IC50 (Histone deacetylase HD2 [1]) [nM] | IC50 (Histone deacetylase HD2 [3]) [nM] | also measured
Cn1cc(C(=O)CCCCCCc2ccccc2)cc1/C=C/C(=O)NO | 266 | 263 | inhibition [2]: 95%
Cn1cc(C(=O)c2ccccc2)cc1CC(=O)NO | 34700 | 34700 | –
Cn1cc(C(=O)Cc2ccccc2)cc1/C=C/C(=O)NO | 100 | 100 | inhibition [4]: 96%
Cn1cc(C(=O)/C=C/c2ccccc2)cc1/C=C/C(=O)NO | 1000 | 1000 | inhibition [5]: 95%
Cn1c(CC(=O)NO)ccc1C(=O)Cc1ccccc1 | 17100 | 17000 | inhibition [6]: 64.2%
Cn1cc(C(=O)C2CC2c2ccccc2)cc1/C=C/C(=O)NO (stereo unspecified) | 310 | 309 | inhibition [7]: 97.6%
C/C(=C\c1cc(C(=O)c2ccccc2)cn1C)C(=O)NO | 2700 | 2690 | inhibition [8]: 83%
Cn1cc(C(=O)C2(c3ccccc3)CC2)cc1/C=C/C(=O)NO | 101 | 100 | inhibition [9]: 94.2%
CC/C(=C\c1cc(C(=O)Cc2ccccc2)cn1C)C(=O)NO | – | – | inhibition [10]: inactive; Log IC50 [11]: inactive
Cn1cc(C(=O)Cc2ccccc2)cc1CCC(=O)NO | 1200 | 1200 | inhibition [8]: 96%
O=C(CCCCC[C@@H]1NC(=O)[C@H]2CCCCN2C(=O)[C@H](Cc2ccccc2)NC(=O)[C@H](Cc2ccccc2)NC1=O)C1CO1 (stereo partly specified) [TRAPOXIN A] (cyclo(FF[dPip][Aoe(9ξ)])) | 10 | – | –
Cn1cc(C(=O)/C=C/c2ccccc2)cc1/C=C/C=C/C(=O)NO | 9900 | 10000 | inhibition [12]: 66%
Cn1cc(C(=O)Cc2ccccc2)cc1/C=C/C=C/C(=O)NO | 1480 | 1480 | inhibition [7]: 89.8%
Cn1cc(C(=O)c2ccccc2)cc1C=C(C(=O)O)C(=O)O | – | – | inhibition [13]: inactive; Log IC50 [11]: inactive
Cn1cc(C(=O)CCCCCc2ccccc2)cc1/C=C/C(=O)NO | 71 | 70.8 | inhibition [14]: 97.2%
Cn1c(CC(=O)NO)ccc1C(=O)c1ccccc1 | 20500 | 20400 | inhibition [15]: 61.3%

SMILES | IC50 (Histone deacetylase HD2 [1]) [nM] | IC50 (Histone deacetylase HD2 [3]) [nM] | also measured
Cn1cc(C(=O)c2ccc3ccccc3c2)cc1/C=C/C(=O)NO | 115 | 115 | inhibition [16]: 93.8%
Cn1cc(C(=O)c2cccc3ccccc23)cc1/C=C/C(=O)NO | 144 | 145 | inhibition [16]: 93.6%
Cn1cc(C(=O)c2ccccc2)cc1C=C(C(=O)NO)C(=O)NO | 66000 | 66100 | inhibition [17]: 22.7%
C/C(=C\c1cc(C(=O)Cc2ccccc2)cn1C)C(=O)NO | 1400 | 1410 | inhibition [18]: 95%
Cn1cc(C(=O)c2ccccc2)cc1/C=C/C=C/C(=O)NO | 770 | 776 | inhibition [5]: 94%
CC/C(=C\c1cc(C(=O)/C=C/c2ccccc2)cn1C)C(=O)NO | – | – | inhibition [10]: inactive; Log IC50 [11]: inactive
Cn1cc(C(=O)CCCCc2ccccc2)cc1/C=C/C(=O)NO | 110 | 110 | inhibition [17]: 94%
Cn1cc(C(=O)CCCCCCCc2ccccc2)cc1/C=C/C(=O)NO | 209 | 209 | inhibition [19]: 96%
C/C(=C\c1cc(C(=O)/C=C/c2ccccc2)cn1C)C(=O)NO | 1300 | 1290 | inhibition [20]: 96%
Cn1cc(C(=O)Cc2ccccc2)cc1CC(=O)NO | 10800 | 10700 | inhibition [6]: 62.8%
Cn1cc(C(=O)Cc2ccccc2)cc1C=C(C(=O)O)C(=O)O | – | – | inhibition [10]: inactive; Log IC50 [11]: inactive
Cn1cc(C(=O)CCc2ccccc2)cc1/C=C/C(=O)NO | 43 | 42.7 | inhibition [21]: 98%
Cn1cc(C(=O)CCCc2ccccc2)cc1/C=C/C(=O)NO | 130 | 129 | inhibition [22]: 94%
CC/C(=C\c1cc(C(=O)c2ccccc2)cn1C)C(=O)NO | – | – | Log IC50 [11]: inactive; inhibition [23]: 37%
CCCC(CCC)C(=O)O [VALPROATE SODIUM] | 128000 | – | –
Cn1cc(C(=O)Cc2ccccc2)cc1C=C(C(=O)NO)C(=O)NO | 200 | 200 | inhibition [24]: 91%
